The values below come from ChEMBL document CHEMBL3352384, “Synthesis and biological activity of new salicylanilide N,N-disubstituted carbamates and thiocarbamates” (Bioorg Med Chem, 2014).

The test system of data set [1] is Staphylococcus aureus. Nature of the data set: Antimicrobial activity against methicillin-resistant Staphylococcus aureus H 5996/08 after 24 hrs by microdilution method. The following applies: H 5996/08, 24 h. It is filed as functional. An outline of the steps:
(§1)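 Mueller-Hinton broth microdilution; compounds dissolved in DMSO, final concentrations 500 to 0.49 µM. […] Benzylpenicillin and bacitracin as comparators. Each determination done twice.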
(Dilution methods test growth across graded concentrations, often in twofold steps.)

Data set [2] deals with Mycobacterium kansasii. Kind of data set: Antimycobacterial activity against Mycobacterium kansasii 235/80 assessed as complete growth inhibition after 21 days. It is filed as functional. The following applies: 235/80, 504 h. The procedure, abridged:
(§2)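 Dilutions of M. kansasii inoculum were 10-4 for strain 235/80 and 10-5 for clinical isolate 6509/96. MIC was the lowest concentration giving complete growth inhibition, run in quadruplicate and repeated twice.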

A short description of data set [3]: Selectivity index, ratio of IC50 for human HepG2 cells to MIC for atypical mycobacteria. The procedure, abridged:
(§3)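 Selectivity index = HepG2 IC50 / MIC. HepG2 cells (passage 3–4) grown in Eagle's MEM with 10% FBS, L-glutamine and non-essential amino acids. Compounds added from DMSO, eight concentrations in triplicate, tetrazolium-reduction colorimetric read-out. IC50 is the concentration reducing viability to 50% of control; 10% DMSO as 0% viability.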

Data set [4] has as its system Mycobacterium avium. Nature of the data set: Antimycobacterial activity against Isoniazid, rifampicin, ofloxacin and ethambutol-resistant Mycobacterium avium 330/88 assessed as complete growth inhibition after 14 days. The format is functional. The following applies: 330/88, 336 h. The procedure, abridged:
(§4)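 M. tuberculosis 331/88 (H37Rv) inoculum diluted 10-3, M. avium 330/88 diluted 10-5. MIC is the lowest concentration giving complete growth inhibition. Isoniazid and p-aminosalicylic acid as references. Quadruplicate, repeated twice.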

In data set [5] the test system is HepG2. Nature of the data set: Cytotoxicity against human HepG2 cells assessed as reduction in cell viability after 24 hrs by MTS assay. Conditions: HepG2, 24 h. It is filed as cell-based. An outline of the steps: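 HepG2 hepatocellular carcinoma cells (passage 3–4) were grown in Eagle's MEM with 10% FBS, 1% L-glutamine and non-essential amino acids. Compounds were added from DMSO at eight concentrations in triplicate, with 10% DMSO as the 0% viability control. Viability was read by tetrazolium salt reduction (CellTiter 96 AQueous One). IC50 is the concentration reducing viability to 50% of control.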

Data set [6] concerns Staphylococcus epidermidis. Nature of the data set: Antimicrobial activity against Staphylococcus epidermidis H 6966/08 after 48 hrs by microdilution method. Conditions: H 6966/08, 48 h. The format is functional. An outline of the steps: (§5)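 Broth microdilution in Mueller-Hinton broth, compounds dissolved in DMSO, final concentrations 500 to 0.49 µM. Benzylpenicillin and bacitracin were run as comparators. MIC was taken as 95% (IC95) or greater growth reduction versus control. Each determination was done twice.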

Data set [7] deals with Mycobacterium avium. Nature of the data set: Antimycobacterial activity against Isoniazid, rifampicin, ofloxacin and ethambutol-resistant Mycobacterium avium 330/88 assessed as complete growth inhibition after 21 days. It is filed as functional. Conditions: 330/88, 504 h. An outline of the steps: as §4
Data set [8] in a line: Inhibition of Mycobacterium tuberculosis H37Rv isocitrate lyase assessed as glyoxylate phenyl hydrazone formation at 10 uM.
The subject of data set [9] is Staphylococcus aureus. Nature of the data set: Antimicrobial activity against methicillin-resistant Staphylococcus aureus H 5996/08 after 48 hrs by microdilution method. It is filed as functional. Conditions: H 5996/08, 48 h. An outline of the steps:
as §1

The subject of data set [10] is Staphylococcus aureus. Kind of data set: Antimicrobial activity against Staphylococcus aureus CCM 4516/08 after 48 hrs by microdilution method. It is filed as functional. Conditions: CCM 4516/08, 48 h. An outline of the steps: as §1
Data set [11] has as its system Trichophyton mentagrophytes. Nature of the data set: Antimicrobial activity against Trichophyton mentagrophytes 445 after 120 hrs by microdilution method. The format is functional. The following applies: Trichophyton mentagrophytes, 445, 120 h. An outline of the steps:
(§6)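 Broth microdilution in RPMI 1640 with glutamine, with fluconazole and amphotericin B as references. For filamentous fungi, MIC is expressed as the IC50, i.e. the concentration giving 50% growth reduction versus control. Each determination was done twice.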

Data set [12] in a line: Selectivity index, ratio of IC50 for human HepG2 cells to MIC for Trichophyton mentagrophytes 445.
The subject of data set [13] is Mycobacterium kansasii. Kind of data set: Antimycobacterial activity against clinical isolate Mycobacterium kansasii 6509/96 assessed as complete growth inhibition after 7 days. The format is functional. The following applies: 6509/96, 168 h. The procedure, abridged:
as §2

Data set [14] concerns Mycobacterium kansasii. Kind of data set: Antimycobacterial activity against clinical isolate Mycobacterium kansasii 6509/96 assessed as complete growth inhibition after 21 days. The format is functional. Conditions: 6509/96, 504 h. An outline of the steps:
as §2

Data set [15] deals with Enterococcus sp. Kind of data set: Antimicrobial activity against Enterococcus sp. J 14365/08 after 48 hrs by microdilution method. Conditions: J 14365/08, 48 h. It is filed as functional. An outline of the steps:
as §5

Data set [16] relates to Enterococcus sp. Nature of the data set: Antimicrobial activity against Enterococcus sp. J 14365/08 after 24 hrs by microdilution method. The format is functional. The following applies: J 14365/08, 24 h. The procedure, abridged: as §5
Data set [17] concerns Mycobacterium tuberculosis. Kind of data set: Antimycobacterial activity against Mycobacterium tuberculosis H37Rv 331/88 assessed as complete growth inhibition after 14 days. It is filed as functional. Conditions: H37Rv 331/88, 336 h. An outline of the steps: as §4
Data set [18] deals with Trichophyton mentagrophytes. Nature of the data set: Antimicrobial activity against Trichophyton mentagrophytes 445 after 72 hrs by microdilution method. Conditions: Trichophyton mentagrophytes, 445, 72 h. It is filed as functional. The procedure, abridged: as §6
For data set [19], the system named is Mycobacterium kansasii. Kind of data set: Antimycobacterial activity against clinical isolate Mycobacterium kansasii 6509/96 assessed as complete growth inhibition after 14 days. It is filed as functional. Conditions: 6509/96, 336 h. The procedure, abridged: as §2
Data set [20] deals with Mycobacterium kansasii. Kind of data set: Antimycobacterial activity against Mycobacterium kansasii 235/80 assessed as complete growth inhibition after 14 days. The format is functional. Conditions: 235/80, 336 h. The procedure, abridged:
as §2

Data set [21] in a line: Selectivity index, ratio of IC50 for human HepG2 cells to MIC for Mycobacterium tuberculosis H37Rv. The format is toxicity, cell-based. The following applies: read-out: Selectivity Index. The procedure, abridged:
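Selectivity index = HepG2 IC50 / MIC. HepG2 cells (passage 3–4) grown in Eagle's MEM with 10% FBS, L-glutamine and non-essential amino acids. Compounds added from DMSO, eight concentrations in triplicate, tetrazolium-reduction colorimetric read-out.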

Data set [22] relates to Mycobacterium kansasii. Kind of data set: Antimycobacterial activity against Mycobacterium kansasii 235/80 assessed as complete growth inhibition after 7 days. The format is functional. The following applies: 235/80, 168 h. An outline of the steps: as §2
Data set [23] in a line: Selectivity index, ratio of IC50 for human HepG2 cells to MIC for methicillin-resistant Staphylococcus aureus H 5996/08. An outline of the steps:
as §3

The test system of data set [24] is Staphylococcus epidermidis. Nature of the data set: Antimicrobial activity against Staphylococcus epidermidis H 6966/08 after 24 hrs by microdilution method. Conditions: H 6966/08, 24 h. It is filed as functional. The procedure, abridged:
as §5

For data set [25], the system named is Staphylococcus aureus. Nature of the data set: Antimicrobial activity against Staphylococcus aureus CCM 4516/08 after 24 hrs by microdilution method. It is filed as functional. Conditions: CCM 4516/08, 24 h. The procedure, abridged:
as §1

Data set [26] deals with Mycobacterium tuberculosis. Kind of data set: Antimycobacterial activity against Mycobacterium tuberculosis H37Rv 331/88 assessed as complete growth inhibition after 21 days. It is filed as functional. Conditions: H37Rv 331/88, 504 h. An outline of the steps:
as §4

SMILES strings stand for the structures. Values after ≈ are worked out from the molar mass of the structure shown. Bounds are passed on as bounds.

By MIC is commonly meant the lowest concentration that inhibits growth of the organism. By IC50 is commonly meant the midpoint of a concentration-inhibition curve. As usually defined, the inhibition is the drop in the measured response relative to a control, in per cent.

Take `CN(C)C(=S)Oc1ccc(Cl)cc1C(=O)Nc1ccc(Cl)cc1`: the MIC in [1] worked out at 3.9 µM (≈ 1.44 µg/mL); in data set [2] it was 16 µM (≈ 5.91 µg/mL); in data set [4], 16 µM (≈ 5.91 µg/mL); in data set [6], 31.2 µM (≈ 11.5 µg/mL); in [7] it was 16 µM (≈ 5.91 µg/mL); in [9], 7.81 µM (≈ 2.88 µg/mL). The MIC was 7.81 µM (≈ 2.88 µg/mL) in data set [10]; 1.95 µM (≈ 0.72 µg/mL) in data set [11]; 16 µM (≈ 5.91 µg/mL) in data set [13]; 16 µM (≈ 5.91 µg/mL) in data set [14]; > 125 µM in [15]; 125 µM (≈ 46.2 µg/mL) in data set [16]. The MIC in [17] is 4 µM (≈ 1.48 µg/mL); in data set [18], 1.95 µM (≈ 0.72 µg/mL); in [19], 16 µM (≈ 5.91 µg/mL); in data set [20] it was 16 µM (≈ 5.91 µg/mL); in data set [22], 8 µM (≈ 2.95 µg/mL); in data set [24], 7.81 µM (≈ 2.88 µg/mL). Also, the minimal inhibitory concentration (MIC) in [25] came out at 3.9 µM (≈ 1.44 µg/mL); in data set [26], 8 µM (≈ 2.95 µg/mL). Moreover, the “Selectivity Index” value in data set [3] amounted to 5.2; in [12], 442.8; in data set [23] it was 21.4. The IC50 in data set [5] was 83.5 µM. Further, the inhibition in data set [8] came to 6%. Also, the selectivity ratio in data set [21] came to 10.4.

With `O=C(Nc1ccc(F)cc1)c1cc(Cl)ccc1O`, the minimum inhibitory concentration (MIC) in data set [2] worked out at 16 µM (≈ 4.25 µg/mL); in [4], 16 µM (≈ 4.25 µg/mL); in [7], 32 µM (≈ 8.5 µg/mL); in [13], 8 µM (≈ 2.13 µg/mL); in data set [14] it was 16 µM (≈ 4.25 µg/mL); in data set [17], 8 µM (≈ 2.13 µg/mL). Further, the MIC worked out at 16 µM (≈ 4.25 µg/mL) in [19], 16 µM (≈ 4.25 µg/mL) in data set [20], 8 µM (≈ 2.13 µg/mL) in data set [22] and 8 µM (≈ 2.13 µg/mL) in data set [26]. Besides, the results for the “Selectivity Index” value in [3] and in data set [12] were 0.8 and 3.3, respectively. In addition, the IC50 in [5] came to 26.1 µM. Moreover, in [8], the inhibition turned out to be 14%. Besides, in [21], the selectivity ratio came out at 3.3.

Regarding `C[C@@H]1[C@H](O)[C@@H](C)/C=C/C=C/C=C/C=C/C=C/C=C/C=C/[C@H](O[C@@H]2O[C@H](C)[C@@H](O)[C@H](N)[C@@H]2O)C[C@@H]2O[C@](O)(C[C@@H](O)C[C@@H](O)[C@H](O)CC[C@@H](O)C[C@@H](O)CC(=O)O[C@H]1C)C[C@H](O)[C@H]2C(=O)O` [AMPHOTERICIN B], in [5], the IC50 is 2.5 µM. For the same compound, the MIC in data set [11] and in data set [18] was 1.95 µM (≈ 1.8 µg/mL) in each case. The “Selectivity Index” value in [12] was 1.3.

As for `O=C(Nc1ccc(Cl)cc1)c1cc(Cl)ccc1O`, the MIC in data set [2] is 8 µM (≈ 2.26 µg/mL); in data set [4], 8 µM (≈ 2.26 µg/mL); in [7], 16 µM (≈ 4.51 µg/mL); in [13], 4 µM (≈ 1.13 µg/mL); in data set [14] it was 8 µM (≈ 2.26 µg/mL); in data set [17], 4 µM (≈ 1.13 µg/mL). In addition, the MIC in [19] was 8 µM (≈ 2.26 µg/mL); in data set [20], 8 µM (≈ 2.26 µg/mL); in data set [22] it was 4 µM (≈ 1.13 µg/mL); in [26], 4 µM (≈ 1.13 µg/mL). In addition, the entries for the “Selectivity Index” value in data set [3] and in data set [12] were 1.4 and 11.1, respectively. Further, in data set [5], the IC50 was found to be 21.7 µM. For the same compound, the inhibition in data set [8] worked out at 13%. The selectivity ratio in data set [21] was 5.4.

For `O=C(Nc1ccc(Br)cc1)c1cc(Cl)ccc1O`, the minimal inhibitory concentration (MIC) was found to be 8 µM (≈ 2.61 µg/mL) in [2]; 8 µM (≈ 2.61 µg/mL) in data set [4]; 16 µM (≈ 5.23 µg/mL) in data set [7]; 4 µM (≈ 1.31 µg/mL) in data set [13]; 8 µM (≈ 2.61 µg/mL) in data set [14]; 4 µM (≈ 1.31 µg/mL) in [17]. In addition, the MIC in data set [19] was found to be 8 µM (≈ 2.61 µg/mL); in [20] it was 8 µM (≈ 2.61 µg/mL); in data set [22], 4 µM (≈ 1.31 µg/mL); in [26], 4 µM (≈ 1.31 µg/mL). The “Selectivity Index” value in data set [3] was found to be 1; in [12], 16. Also, the IC50 in data set [5] was 15.7 µM. In [8], the inhibition stood at 13%. In addition, the selectivity ratio in data set [21] is 3.9.
